In ChEMBL document CHEMBL4477213, “Discovery and Optimization of Quinazolinone-pyrrolopyrrolones as Potent and Orally Bioavailable Pan-Pim Kinase Inhibitors” (J Med Chem, 2016):
Converted amounts (≈) assume the structure as drawn.

Key:
[1] = biological target: Serine/threonine-protein kinase pim-2 (Homo sapiens, UniProt Q9P1W9); test: Inhibition of full length recombinant Pim-2 (unknown origin) assessed as reduction in phosphorylation of biotinylated-BAD peptide at Serine 112 residue preincubated for 30 mins followed by substrate addition for 1 hr by HTRF assay
[2] = Aqueous solubility of the compound in FaSIF at pH 6.8 after 1 hr by LC/MS analysis
[3] = biological target: Serine/threonine-protein kinase pim-1 (Homo sapiens, UniProt P11309)
[4] = biological target: Serine/threonine-protein kinase PIM (Homo sapiens, UniProt P11309+Q9P1W9+Q86V86); conditions: kms-12-bm
[5] = Aqueous solubility of the compound in PBS at pH 7.4 after 1 hr by LC/MS analysis; format: physicochemical
In short: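 The compound was dried down from DMSO and taken up in 1x PBS (pH 7.4) or FaSIF (pH 6.8). Samples were shaken 1 h, equilibrated at RT for 72 h, then centrifuged.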

[6] = Drug level in dog liver microsomes treated with 2-(3-(tert-butylamino)-6-fluoro-2-methylquinoxalin-5-yl)-6,7-dihydro-1H-pyrrolo[3,2-c]pyridin-4(5H)-one; format: ADME, Canis lupus familiaris, Microsome
In short: (§1)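 Parent compound at 1 µM was incubated with liver microsomes (rat or dog, 0.25 mg/mL) in 66.7 mM potassium phosphate, pH 7.4, with 1 mM NADPH at 37 °C for 30 min.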

[7] = Half life in rat at 2 mg/kg, iv or 5 mg/kg, po; format: ADME, organism-based; conditions: in vivo
[8] = Fraction unbound in rat plasma at 5 uM by rapid equilibrium dialysis; format: ADME, cell-free
[9] = Volume of distribution at steady state in dog at 0.3 mg/kg, iv; format: ADME, organism-based, Canis lupus familiaris; conditions: in vivo; for Vd: read-out: Vdss
[10] = Fraction unbound in dog plasma by rapid equilibrium dialysis; format: ADME, cell-free, Canis lupus familiaris
[11] = Unbound clearance in iv dosed rat; format: ADME, organism-based; conditions: in vivo
In short: (§2)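 Unbound plasma fraction (fu) measured by rapid equilibrium dialysis in rat or dog plasma; unbound clearance CLu calculated from IV clearance and fu.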

[12] = Volume of distribution at steady state in rat at 2 mg/kg, iv or 5 mg/kg, po; format: ADME, organism-based; conditions: in vivo, read-out: Vdss
[13] = Clearance in dog at 0.3 mg/kg, iv; format: ADME, organism-based, Canis lupus familiaris; conditions: in vivo
[14] = Clearance in rat at 2 mg/kg, iv; format: ADME, organism-based; conditions: in vivo
[15] = Intrinsic clearance in dog liver microsomes at 1 uM after 30 mins in presence of NADPH; format: ADME, Canis lupus familiaris, Microsome; conditions: read-out: CLH; in short: as §1
[16] = Oral bioavailability in rat at 5 mg/kg; format: ADME, organism-based; conditions: in vivo
[17] = Half life in dog at 0.3 mg/kg, iv; format: ADME, organism-based, Canis lupus familiaris; conditions: in vivo
[18] = Unbound clearance in iv dosed dog; format: ADME, organism-based, Canis lupus familiaris; conditions: in vivo; in short: as §2
[19] = Intrinsic clearance in dog hepatocytes assessed per 10^6 cells; format: ADME, cell-based, Canis lupus familiaris, Hepatocyte; conditions: read-out: CLH
[20] = Intrinsic clearance in rat liver microsomes at 1 uM after 30 mins in presence of NADPH; format: ADME, Microsome; conditions: read-out: CLH
[21] = Intrinsic clearance in rat hepatocytes assessed per 10^6 cells; format: ADME, cell-based, Hepatocyte; conditions: read-out: CLH
[22] = Drug metabolism in rat liver microsomes assessed as hydroxylation of t-butyl group measured as 2-(6-fluoro-3-(1-hydroxy-2-methylpropan-2-ylamino)-2-methylquinoxalin-5-yl)-6,7-dihydro-1H-pyrrolo[3,2-c]pyridin-4(5H)-one formation; format: ADME, Microsome
[23] = Intrinsic clearance in human liver microsomes at 1 uM after 30 mins in presence of NADPH; format: ADME, Microsome; conditions: read-out: CLH
KMS-12-BM = test: Antitumor activity against human KMS-12-BM cells xenografted in SCID-bg mouse assessed as tumor growth inhibition at 50 mg/kg, po qd measured twice per week; format: functional; conditions: read-out: TGI
[24] = Drug metabolism in dog liver microsomes assessed as dehydrogenation of 6,7-dihydro-1H-pyrrolo[3,2-c]pyridin-4(5H)-one measured as 2-(3-(tert-butylamino)-6-fluoro-2-methylquinoxalin-5-yl)-1H-pyrrolo[3,2-c]pyridin-4(5H)-one formation; format: ADME, Canis lupus familiaris, Microsome
[25] = Apparent permeability in pig LLC-PK1 cells; format: ADME, cell-based, Sus scrofa
[26] = Drug metabolism in dog hepatocytes assessed as hydroxylation on the quinoxaline bicycle; format: ADME, cell-based, Canis lupus familiaris, Hepatocyte
[27] = Drug level in rat liver microsomes treated with 2-(3-(tert-butylamino)-6-fluoro-2-methylquinoxalin-5-yl)-6,7-dihydro-1H-pyrrolo[3,2-c]pyridin-4(5H)-one; format: ADME, Microsome; in short: as §1
Homo sapiens = species on record: Homo sapiens; test: Ratio of IC50 for pan Pim in human KMS-12-BM cells to IC50 for full length recombinant Pim-2 (unknown origin); format: cell-based
In short: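 Enzyme step: full-length recombinant human Pim-2 phosphorylating a BAD peptide at Ser112. The shift is the ratio of the cellular potency to the enzymatic potency.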

Sequence of Serine/threonine-protein kinase pim-1 (P11309 whole entry): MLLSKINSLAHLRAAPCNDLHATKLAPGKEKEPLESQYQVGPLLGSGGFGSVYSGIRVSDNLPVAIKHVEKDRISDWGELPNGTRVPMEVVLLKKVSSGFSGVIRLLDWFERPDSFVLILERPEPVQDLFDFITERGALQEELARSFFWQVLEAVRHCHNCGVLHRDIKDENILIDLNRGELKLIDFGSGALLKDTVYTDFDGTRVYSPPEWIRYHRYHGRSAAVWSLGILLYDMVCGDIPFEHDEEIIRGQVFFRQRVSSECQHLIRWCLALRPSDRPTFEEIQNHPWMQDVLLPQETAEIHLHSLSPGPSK
Sequence of Serine/threonine-protein kinase pim-2 (Q9P1W9 whole entry): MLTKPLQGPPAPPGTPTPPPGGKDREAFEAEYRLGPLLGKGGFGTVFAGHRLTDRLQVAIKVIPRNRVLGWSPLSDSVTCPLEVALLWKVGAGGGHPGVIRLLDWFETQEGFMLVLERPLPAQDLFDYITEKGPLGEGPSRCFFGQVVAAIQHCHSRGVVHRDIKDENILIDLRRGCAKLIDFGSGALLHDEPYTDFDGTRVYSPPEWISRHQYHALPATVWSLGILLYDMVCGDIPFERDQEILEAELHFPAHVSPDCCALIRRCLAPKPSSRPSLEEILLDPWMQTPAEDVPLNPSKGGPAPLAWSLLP

Row | Structure (SMILES) | IC50 [1] | solubility at 1 h [2] | IC50 [3] | IC50 [4] | solubility at 1 h [5] | half-life [7] | Vd [12] | clearance [14] | bioavailability [16] | microsomal CLint at 1 µM [20] | microsomal CLint at 1 µM [23] | further results
1 | C[C@H]1NC(=O)c2cc(-c3cccc4c(=O)n(C)c(N5CCCC5(C)C)nc34)[nH]c21 | 0.6 nM | 35 µM (≈ 13.7 µg/mL) | 0.9 nM | 88 nM | 20 µM (≈ 7.83 µg/mL) | – | – | – | – | – | – | –
2 | Cc1nc2ccc(F)c(-c3cc4c(=O)[nH]ccc4[nH]3)c2nc1NC(C)(C)C | 0.1 nM | – | 0.2 nM | 148 nM | – | – | – | – | – | – | – | Drug metabolism [6]: Metabolite_Detected
3 | Cc1nc2ccc(F)c(-c3cc4c([nH]3)CCNC4=O)c2nc1NC(C)(C)C | 0.3 nM | – | 0.3 nM | 23 nM | – | 3.5 h | 1 L/kg | 6.67 mL/min/kg | 37% | 189 µL/min/mg | 66 µL/min/mg | fraction unbound at 5 µM [8]: 0.017; Vdss [9]: 8.7 L/kg; fraction unbound [10]: 0.06; CL free [11]: 392 mL/min/kg; CL [13]: 56.7 mL/min/kg; microsomal CLint at 1 µM [15]: 203 µL/min/mg; t1/2 [17]: 0.6 h; CL free [18]: 943 mL/min/kg; hepatocyte CLint [19]: 32 µL/min/1e6 cells; hepatocyte CLint [21]: 39 µL/min/1e6 cells; Drug metabolism [22]: Metabolite_Detected; inhibition in vivo at 50 mg/kg (KMS-12-BM): 78%; Drug metabolism [24]: Metabolite_Detected
4 | C[C@H]1NC(=O)c2cc(-c3cccc4c(=O)n(C)c(NC5(C)CC5)nc34)[nH]c21 | – | 344 µM (≈ 125 µg/mL) | – | – | 56 µM (≈ 20.4 µg/mL) | – | 1.9 L/kg | – | 5% | – | – | Papp [25]: 29 ×10⁻⁶ cm/s
5 | Cc1nc2ccc(F)c(-c3cc4c([nH]3)[C@@H](C)NC4=O)c2nc1NC(C)(C)C | – | – | – | – | – | 2.9 h | 1.6 L/kg | 8.33 mL/min/kg | 54% | 52 µL/min/mg | 35 µL/min/mg | Vd [9]: 1.7 L/kg; clearance [13]: 25 mL/min/kg; microsomal CLint at 1 µM [15]: 105 µL/min/mg; half-life [17]: 1.1 h
6 | Cc1nc2cccc(-c3cc4c([nH]3)[C@@H](C)NC4=O)c2nc1NC(C)(C)C | – | 245 µM (≈ 85.6 µg/mL) | – | – | 99 µM (≈ 34.6 µg/mL) | 3 h | 1.3 L/kg | 8.33 mL/min/kg | 62% | 50 µL/min/mg | 37 µL/min/mg | Vd [9]: 1.7 L/kg; clearance [13]: 26.7 mL/min/kg; microsomal CLint at 1 µM [15]: 88 µL/min/mg; half-life [17]: 0.6 h; Drug metabolism [26]: Metabolite_Detected
7 | Cc1nc2ccc(F)c(-c3cc4c([nH]3)CCNC4=O)c2nc1NC(C)(C)CO | 0.3 nM | – | 0.9 nM | 143 nM | – | – | – | – | – | – | – | Drug metabolism [27]: Metabolite_Detected
8 | C[C@H]1NC(=O)c2cc(-c3cccc4c(=O)n(C)c(NC(C)(C)CO)nc34)[nH]c21 | 0.9 nM | 134 µM (≈ 51.1 µg/mL) | 0.7 nM | 127 nM | 101 µM (≈ 38.5 µg/mL) | – | – | – | – | – | – | –
9 | Cc1nc2cccc(-c3cc4c([nH]3)C3(CC3)NC4=O)c2nc1NC(C)(C)C | 0.5 nM | – | 0.4 nM | 78 nM | – | 4.5 h | 1.3 L/kg | 10 mL/min/kg | 100% | 52 µL/min/mg | 35 µL/min/mg | –
10 | C[C@H]1NC(=O)c2cc(-c3cccc4c(=O)n(C)c(CC(C)(C)C)nc34)[nH]c21 | 4.9 nM | 9 µM (≈ 3.28 µg/mL) | 7.3 nM | 5960 nM | – | – | – | – | – | – | – | Ratio IC50 (Homo sapiens): > 1000
11 | C[C@H]1NC(=O)c2cc(-c3cccc4c(=O)n(C)c(N(C)C(C)(C)C)nc34)[nH]c21 | 1 nM | 122 µM (≈ 46.3 µg/mL) | 1.5 nM | 167 nM | 61 µM (≈ 23.1 µg/mL) | – | – | – | – | – | – | –
12 | C[C@H]1NC(=O)c2cc(-c3c(F)ccc4c(=O)n(C)c(NC(C)(C)C)nc34)[nH]c21 | – | 23 µM (≈ 8.82 µg/mL) | – | – | 14 µM (≈ 5.37 µg/mL) | 4.3 h | 1.4 L/kg | 6.67 mL/min/kg | 10% | 16 µL/min/mg | < 14 µL/min/mg | fraction unbound at 5 µM [8]: 0.062; Papp [25]: 16 ×10⁻⁶ cm/s
